Screening data as filed in PubChem.
The list is not random: actives were taken first. Their share in the collection is about 2%.
CDK5 p35 inh – blocks human CDK5/p35 kinase activity; Recombinant CDK5/p35, ADP-Glo luminescence, 60 min; 330,000 tested, 0.01% active; Q00535+Q15078; inhibition, % at 10 µM;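 active = highest replicate inhibition of at least 50% and at least 75% of replicates reaching 50%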;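 also: plate controls were DMSO neutral control for no effect and GW8510 at 10 µM for full effect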
Target sequence (Q00535 whole entry, looked up): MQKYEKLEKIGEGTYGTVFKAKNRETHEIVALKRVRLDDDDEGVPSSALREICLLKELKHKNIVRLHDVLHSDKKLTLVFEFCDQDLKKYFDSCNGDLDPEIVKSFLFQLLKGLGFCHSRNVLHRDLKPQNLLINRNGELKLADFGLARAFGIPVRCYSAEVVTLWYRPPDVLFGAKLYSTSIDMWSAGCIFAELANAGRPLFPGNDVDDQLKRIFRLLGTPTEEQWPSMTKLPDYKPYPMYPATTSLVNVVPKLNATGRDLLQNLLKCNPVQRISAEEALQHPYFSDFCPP
Target sequence (Q15078 whole entry, looked up): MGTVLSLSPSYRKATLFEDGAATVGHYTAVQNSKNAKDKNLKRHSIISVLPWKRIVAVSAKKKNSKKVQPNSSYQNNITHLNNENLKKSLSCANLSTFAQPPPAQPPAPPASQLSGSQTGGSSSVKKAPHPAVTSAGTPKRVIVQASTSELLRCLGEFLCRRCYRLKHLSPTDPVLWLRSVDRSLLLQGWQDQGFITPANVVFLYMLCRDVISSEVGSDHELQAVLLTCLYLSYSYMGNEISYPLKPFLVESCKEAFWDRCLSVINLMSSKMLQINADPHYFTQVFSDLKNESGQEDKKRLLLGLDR
SR-BI uptake up – SR-BI HDL lipid transfer activation. AID 504775. CHO ldlA[mSR-BI] cells, DiI-HDL uptake fluorescence, 3 h; 100 = double the neutral-control signal. activation, % at 12.5 µM. 320,000 tested, 0.096% active;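 active = mean replicate activation of at least 60% and every replicate at or above 60%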;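 also: 0% = median plate neutral-control signal and 100% = twice that signal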
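Test system: SR-BI-overexpressing, LDLR-lacking CHO cells. Measured by: DiI fluorescence, bottom read. Medium: Ham's F12 with 0.5% BSA, HEPES 25 mM, pH 7.4. Timing: 3 h uptake period with compound, 37 °C.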
dFosB activator – mouse delta FosB homodimer activation | P13346 | purified delta FosB, TAMRA-CDK5 oligo fluorescence polarization; percent of positive-control signal above neutral wells | activation, % at 25 µM | 340,000 tested, 0.99% active;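 active = mean activation above about 17%, with every replicate also reaching it, limit read from the data, passing the limit was not always enough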
SR-BI DiI inh – blocks mouse SR-BI lipid uptake from DiI-HDL | 320,000 tested, 0.96% active | Q61009 | AID 488896 | inhibition, % at 12.5 µM | ldlA[mSR-BI] CHO cells, DiI-HDL uptake fluorescence, 3 h;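 active = mean replicate inhibition of at least 70% and a set share of replicates each scoring 70 or more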;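 also: 0% = median of neutral control wells and 100% = median of positive control wells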
An asterisk follows results filed as active; u = inconclusive; x = no result given.

SMILES | CDK5 p35 inh | SR-BI uptake up | dFosB activator | SR-BI DiI inh
CN(C)CCN(CC1CCCN(Cc2ccccc2F)C1)C(=O)c1ccc(Cl)cc1 (stereo not drawn) | 0 | 18 | 1 | -18
COc1cccc(CC2(CO)CCCN(Cc3cc4ccccc4[nH]3)C2)c1 (stereo not drawn) | 0 | -18 | 8 | 18
O=C(NCCc1ccccc1)C1CCC(CNS(=O)(=O)c2cccc3cccnc23)CC1 (stereo not drawn) | 0 | -17 | -7 | 17
COc1ccc(N2CCN(c3ccc(NC(=O)c4ccc5c(c4)OCO5)cc3C#N)CC2)cc1 | -1 | 7 | 1 | -7
COc1ccc(OC)c(NC(=O)C(=O)c2cn(CC(=O)N3CCCC3)c3ccccc23)c1 | 1 | -80 | 2 | 80*
Cc1cc(C)cc(C(=O)Nc2ccc(N3CCCC3)cc2)c1 | -2 | -87 | -5 | 87*
COc1cc(NC(=O)C2=C(N3CCOCC3)/C(=C\c3ccc(N(C)C)cc3)CCC2)cc(OC)c1OC | 0 | -74 | 3 | 74*
COCCCNc1nc(-c2ccc(Cl)cc2)nc2ccccc12 | 0 | -86 | -19 | 86*
OCCCNc1cc(-c2ccnc(Nc3cccc(Cl)c3)n2)ccn1 | 58* | -82 | -8 | 82*
Cc1cc(C)cc(SCc2noc(C(=O)NCCC(C)C)c2C(=O)NCCC(C)C)c1 | -2 | 9 | -1 | -9
COc1cc(/C=C/C(=O)OCC(=O)c2c(N)n(C)c(=O)n(C)c2=O)ccc1OCC#N | 0 | -71 | -10 | 71*
O=C(N/N=C1\CC2CC=CC12)c1ccc(COc2ccccc2)cc1 (stereo not drawn) | 0 | -18 | -2 | 18
Cc1nn2c(-c3cccc(NC(=O)CSc4nc5ccccc5o4)c3)nnc2c2ccccc12 | -4 | -76 | -6 | 76*
CC1(C)CC(=O)C/C(=N\NC(=O)CCc2ccc(S(=O)(=O)N3CCOCC3)cc2)C1 | 2 | 22 | -11 | -22
CC(CNC(=O)c1ccccc1Cl)c1ccccc1 (stereo not drawn) | 0 | 8 | 1 | -8
COCCn1c(=NC(=O)/C=C/c2ccccc2)sc2cc(NC(C)=O)ccc21 | 0 | -88 | -9 | 88*
Cc1cccc(NC(=O)CSc2nc(N)c(NC(=O)c3ccccc3F)c(=O)[nH]2)c1 | 1 | 39 | u | -39
Cn1cccc1-c1cc(C(=O)N/N=C/c2ccccc2Cl)[nH]n1 | 0 | -62 | -9 | 62
Cc1ccc2nc(Nc3ccc(Cl)cc3)c3nncn3c2c1 | -1 | -55 | -7 | 55
O=C(OCc1ccccc1)c1cccc(-c2nnc(-c3ccccc3)o2)c1 | 0 | 62* | -23 | -62
COc1cc(OC)cc(C(=O)NNC(=O)c2cc3ccccc3cc2O)c1 | 1 | -114 | 11 | 114*
C[n+]1c(/C=C/c2ccc(O)cc2)ccc2ccccc21 | 1 | -15 | 8 | 15
O=C(NNC(=O)c1cccs1)c1csc(N2CCOCC2)n1 | -4 | 11 | -1 | -11
CCOc1ccc(CC(=O)Nc2cccc(-c3ccc4nnc(C)n4n3)c2)cc1 | -2 | -46 | 89* | 46
C#CCOc1ccc(/C=N/O)cc1Cl | 3 | 84* | 2 | -84
SMILES | CDK5 p35 inh | SR-BI uptake up | dFosB activator | SR-BI DiI inh
COc1ccc(NC(=O)c2cc(CC(C)C)nc3ccccc23)cc1 | -3 | -76 | -4 | 76*
O=C(NCCOC(=O)c1ccc(S(=O)(=O)N2CCOCC2)cc1)c1cccnc1 | 0 | -31 | 1 | 31
c1cc2ccc3ccc(CN4CCOCC4)c4ccc(c1)c2c34 | -1 | 3 | 31* | -3
CCN(CC)CCCNc1nc2cc(OC)c(OC)cc2c2nc(-c3cccnc3)nn12 | 1 | 7 | 245* | -7
C=CCN1C(=O)CSc2ccc(C(=O)NCc3ccc(F)cc3)cc21 | -1 | -10 | -13 | 10
Cc1cc(C)c2nc(NNC(=O)c3ccc(S(=O)(=O)N4CCCCC4)cc3)sc2c1 | 0 | -76 | -9 | 76*
Cc1ccc(S(=O)(=O)N2CCN(C(=O)N(c3ccccc3)c3ccccc3)CC2)cc1 | 0 | 3 | -5 | -3
O=C(Cn1c(=O)c2cccn2c2ccccc21)Nc1cc(F)ccc1F | 0 | -12 | 14 | 12
Cc1ncc(N=Nc2ccccc2Cl)c(-c2ccccc2)n1 | -1 | -14 | -12 | 14
CCN1C(=C(C#N)C#N)C=Cc2cc(C)ccc21 | 1 | -21 | 0 | 21
COc1cc(NC(=S)NC(=O)c2ccccc2C)ccc1NC(=O)c1cccs1 | 0 | -59 | -1 | 59
CCN(CC)c1ccc(S(=O)(=O)N2CCCCC2)cc1NC(=O)C1CCC1 | -2 | -9 | -3 | 9
CCOc1cccc(CNc2ccc(O)cc2)c1OCc1ccc(Cl)cc1Cl | -2 | -80 | -20 | 80*
Cc1cc2nsnc2c(S(=O)(=O)N2CCN(C)CC2)c1C | -1 | 18 | 6 | -18
COc1ccc(OC)c(-c2cc(C(=O)NCc3ccco3)no2)c1 | 0 | -81 | 8 | 81*
CCc1nn(C(C)C(=O)NC2CCCCCC2)c(=O)c2cc3occc3n12 (stereo not drawn) | 2 | 9 | -1 | -9
COc1ccc(/C=N/Nc2cc(C)nc3ccccc23)cc1 | 4 | -15 | 53* | 15
CCCCOc1ccccc1NC(=O)CC1SC(=NCC)N(CC)C1=O (stereo not drawn) | 1 | -84 | -2 | 84*
CCC1Oc2ccc(C)cc2N(CC(=O)NC2CCCCC2)C1=O (stereo not drawn) | 0 | -89 | -4 | 89*
O=C(COc1cc(F)ccc1[N+](=O)[O-])Nc1cc(S(=O)(=O)N2CCCC2)ccc1Cl | 0 | -75 | 1 | 75*
O=C(NNC(=O)c1ccc(Br)s1)c1csc(N2CCOCC2)n1 | -6 | 15 | 61* | -15
O=c1c2c(-c3ccc([N+](=O)[O-])cc3)ccnc2[nH]n1-c1ccccc1 | 0 | -1 | 1 | 1
CC/C(=N\Nc1ccc([N+](=O)[O-])cc1[N+](=O)[O-])c1ccc(O)cc1 | 1 | -76 | -9 | 76*
COc1ccc(/C=N/Nc2nc(-c3cccc(S(=O)(=O)N4CCCC4)c3)cs2)c(OC)c1 | -1 | -83 | -15 | 83*
COc1ccc(OC)c(Nc2cc(C)c3ccccc3n2)c1 | 1 | -40 | 0 | 40
